For orientation: Ki means the dissociation constant of the complex between target and ligand, obtained from inhibition or displacement.

Consider five compounds from ChEMBL document CHEMBL1128263, “N-(1-methyl-5-indolyl)-N'-(3-methyl-5-isothiazolyl)urea: a novel, high-affinity 5-HT2B receptor antagonist” (J Med Chem, 1995).

Test [1] concerns the target T1, 5-hydroxytryptamine receptor 2C (Homo sapiens, UniProt P28335).
T1 sequence (P28335 whole entry): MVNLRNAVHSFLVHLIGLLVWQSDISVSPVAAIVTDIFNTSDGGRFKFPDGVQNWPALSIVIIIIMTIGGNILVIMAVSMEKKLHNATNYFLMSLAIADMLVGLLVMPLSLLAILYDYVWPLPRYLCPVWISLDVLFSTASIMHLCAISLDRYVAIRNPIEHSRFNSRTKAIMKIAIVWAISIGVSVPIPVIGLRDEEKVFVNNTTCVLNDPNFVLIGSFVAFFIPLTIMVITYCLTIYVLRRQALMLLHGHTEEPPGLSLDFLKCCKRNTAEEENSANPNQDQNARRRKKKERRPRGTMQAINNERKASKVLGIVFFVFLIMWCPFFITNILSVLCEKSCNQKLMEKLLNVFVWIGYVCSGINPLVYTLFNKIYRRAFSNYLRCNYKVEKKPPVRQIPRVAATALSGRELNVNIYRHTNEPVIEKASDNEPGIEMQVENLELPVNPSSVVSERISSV
Briefly: (§1) Selectivity as the ratio of Ki value towards 5-hydroxytryptamine 2C receptor to that of pA2 value towards 5-hydroxytryptamine 2B receptor. Type of test: functional.

Test [2] concerns the target 5-HT2C receptor (Homo sapiens). The test is described as follows: Antagonistic binding affinity measured against 5-hydroxytryptamine 2C receptor (human clone expressed in 293 cells) using [3H]mesulergine as radioligand.
The target of test [3] is 5-hydroxytryptamine receptor 2B (Rattus norvegicus, UniProt P30994). The test is described as follows: Antagonistic affinity measured as pA2 value on 5-hydroxytryptamine 2B receptor of the rat stomach fundus. Particulars: read-out: pA2 (converted). The format is functional, tissue-based.
Sequence of 5-hydroxytryptamine receptor 2B (P30994 whole entry): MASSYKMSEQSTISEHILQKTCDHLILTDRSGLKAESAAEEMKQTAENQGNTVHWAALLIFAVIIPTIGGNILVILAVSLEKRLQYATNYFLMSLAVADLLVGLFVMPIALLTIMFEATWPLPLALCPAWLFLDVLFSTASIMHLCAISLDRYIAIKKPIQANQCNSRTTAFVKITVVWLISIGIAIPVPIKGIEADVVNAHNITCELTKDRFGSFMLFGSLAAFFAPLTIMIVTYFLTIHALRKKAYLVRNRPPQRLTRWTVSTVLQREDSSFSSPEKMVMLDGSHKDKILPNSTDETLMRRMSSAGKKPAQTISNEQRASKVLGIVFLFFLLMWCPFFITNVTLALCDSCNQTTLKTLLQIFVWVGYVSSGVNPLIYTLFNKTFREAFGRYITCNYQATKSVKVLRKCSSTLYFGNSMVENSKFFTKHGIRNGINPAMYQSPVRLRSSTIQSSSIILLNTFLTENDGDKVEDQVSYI
Test [4] concerns the target 5-hydroxytryptamine receptor 1E (Homo sapiens, UniProt P28566). The test is described as follows: The binding affinity (pKi) measured against 5-hydroxytryptamine 1E receptor (cloned human receptors in CHO cells) using […] as radioligand. The format is cell-based. Summed up: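 Radioligand binding at cloned human 5-HT1E receptors expressed in CHO cells, labelled with [3H]-5-HT.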

For a further test, the target named is D(2) dopamine receptor (Homo sapiens, UniProt P14416). Briefly: In vitro binding affinity was measured on Dopamine receptor D2.
Sequence of D(2) dopamine receptor (P14416 whole entry): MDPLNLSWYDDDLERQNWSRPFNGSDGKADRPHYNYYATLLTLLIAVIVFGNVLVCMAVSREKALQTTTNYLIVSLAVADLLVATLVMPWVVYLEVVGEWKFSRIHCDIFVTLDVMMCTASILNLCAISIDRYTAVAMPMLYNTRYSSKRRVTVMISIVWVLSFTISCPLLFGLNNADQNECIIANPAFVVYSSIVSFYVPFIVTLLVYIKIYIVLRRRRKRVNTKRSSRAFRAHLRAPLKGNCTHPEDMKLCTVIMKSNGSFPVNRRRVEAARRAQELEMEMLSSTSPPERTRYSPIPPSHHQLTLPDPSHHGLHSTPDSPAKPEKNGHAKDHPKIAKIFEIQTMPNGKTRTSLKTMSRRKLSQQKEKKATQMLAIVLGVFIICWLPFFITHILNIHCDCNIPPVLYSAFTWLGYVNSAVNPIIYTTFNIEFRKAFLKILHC
Another test concerns the target Histamine H1 receptor (Cavia porcellus, UniProt P31389). Briefly: The binding affinity (pKi) measured against histamine H1 receptor of guinea pig cerebellum using [3H]mepyramine as radioligand. The format is tissue-based.
Test [5] has as its target GABA-A receptor; anion channel. The test is described as follows: Inhibition of [3H]muscimol binding to Gamma-aminobutyric acid A (GABA-A) receptor of rat cortex.
In test [6] the target is T2, Adrenergic receptor alpha-1 (Rattus norvegicus, UniProt P15823+P23944+P43140).
T2 sequence (P15823 whole entry): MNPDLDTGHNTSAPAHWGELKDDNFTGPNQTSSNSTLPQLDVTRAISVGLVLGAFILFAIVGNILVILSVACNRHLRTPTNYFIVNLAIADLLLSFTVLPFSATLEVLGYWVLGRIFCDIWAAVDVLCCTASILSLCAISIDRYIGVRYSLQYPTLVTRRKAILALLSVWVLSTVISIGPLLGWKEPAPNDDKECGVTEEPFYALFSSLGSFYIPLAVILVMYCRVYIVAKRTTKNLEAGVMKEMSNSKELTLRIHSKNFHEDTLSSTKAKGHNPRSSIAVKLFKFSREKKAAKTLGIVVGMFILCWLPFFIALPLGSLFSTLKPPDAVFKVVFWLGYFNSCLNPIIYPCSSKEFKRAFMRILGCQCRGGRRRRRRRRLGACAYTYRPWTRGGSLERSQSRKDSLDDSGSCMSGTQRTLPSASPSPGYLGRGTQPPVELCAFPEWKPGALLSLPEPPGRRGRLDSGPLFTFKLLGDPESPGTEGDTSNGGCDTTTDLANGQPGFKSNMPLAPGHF
T2 sequence (P23944 whole entry): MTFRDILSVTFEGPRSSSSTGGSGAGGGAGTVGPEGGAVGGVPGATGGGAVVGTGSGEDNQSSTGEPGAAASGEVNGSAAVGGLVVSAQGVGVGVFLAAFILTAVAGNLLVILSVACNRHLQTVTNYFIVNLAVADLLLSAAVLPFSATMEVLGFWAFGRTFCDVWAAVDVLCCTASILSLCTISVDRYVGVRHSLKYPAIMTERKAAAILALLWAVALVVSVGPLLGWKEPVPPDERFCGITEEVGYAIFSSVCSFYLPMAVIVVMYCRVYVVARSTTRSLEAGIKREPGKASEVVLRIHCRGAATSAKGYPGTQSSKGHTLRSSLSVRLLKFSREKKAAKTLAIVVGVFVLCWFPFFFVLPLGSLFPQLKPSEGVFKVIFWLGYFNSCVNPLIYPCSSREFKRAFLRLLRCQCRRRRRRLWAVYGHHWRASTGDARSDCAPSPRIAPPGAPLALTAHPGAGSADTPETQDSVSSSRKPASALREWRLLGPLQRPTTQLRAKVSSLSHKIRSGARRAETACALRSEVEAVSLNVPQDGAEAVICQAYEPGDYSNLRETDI
T2 sequence (P43140 whole entry): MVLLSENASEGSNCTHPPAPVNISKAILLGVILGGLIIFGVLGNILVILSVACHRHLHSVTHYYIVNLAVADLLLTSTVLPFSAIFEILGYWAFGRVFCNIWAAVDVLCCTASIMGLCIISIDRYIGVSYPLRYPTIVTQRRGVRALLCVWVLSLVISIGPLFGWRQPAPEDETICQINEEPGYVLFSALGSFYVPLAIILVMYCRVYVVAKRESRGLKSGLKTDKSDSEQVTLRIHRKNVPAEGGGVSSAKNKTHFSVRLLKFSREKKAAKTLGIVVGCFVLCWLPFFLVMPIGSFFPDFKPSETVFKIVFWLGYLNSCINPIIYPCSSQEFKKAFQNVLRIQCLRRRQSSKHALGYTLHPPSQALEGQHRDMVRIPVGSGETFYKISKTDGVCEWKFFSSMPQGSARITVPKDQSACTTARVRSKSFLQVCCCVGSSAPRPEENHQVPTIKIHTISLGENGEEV
Briefly: The binding affinity (pKi) measured against Alpha-1 adrenergic receptor of rat cortex using [3H]prazosin as radioligand.

A further test deals with D(1A) dopamine receptor (Homo sapiens, UniProt P21728). Briefly: The binding affinity (pKi) measured against Dopamine receptor D1 using [3H]-SCH- 23390 as radioligand. Summed up: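 Binding at cloned human dopamine D1 receptors expressed in LTK cells.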
Sequence of D(1A) dopamine receptor (P21728 whole entry): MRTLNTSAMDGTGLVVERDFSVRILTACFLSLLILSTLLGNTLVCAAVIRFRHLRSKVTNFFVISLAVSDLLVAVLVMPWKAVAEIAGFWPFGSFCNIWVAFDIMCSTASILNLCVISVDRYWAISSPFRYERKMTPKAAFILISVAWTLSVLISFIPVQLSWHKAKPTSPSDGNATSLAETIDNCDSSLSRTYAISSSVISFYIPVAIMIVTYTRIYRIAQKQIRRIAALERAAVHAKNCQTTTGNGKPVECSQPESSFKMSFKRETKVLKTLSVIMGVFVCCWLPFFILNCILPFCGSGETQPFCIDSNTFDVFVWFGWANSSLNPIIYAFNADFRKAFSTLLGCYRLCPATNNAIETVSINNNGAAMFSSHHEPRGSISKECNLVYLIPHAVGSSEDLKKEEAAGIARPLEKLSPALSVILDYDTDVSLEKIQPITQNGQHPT
In test [7] the target is T1, 5-hydroxytryptamine receptor 2C. The test is described as follows: Antagonistic binding affinity measured against 5-hydroxytryptamine 2C receptor (human clone expressed in 293 cells) using [3H]mesulergine as radioligand. The format is cell-based, HEK293.
Test [8] can be described thus: as §1. The format is functional.
The target in test [9] is 5-hydroxytryptamine receptor 2A (Homo sapiens, UniProt P28223). Briefly: Antagonistic binding affinity measured against 5-hydroxytryptamine 2A receptor (human clone expressed in 293 cells) using [3H]ketanserin as radioligand. The format is cell-based, HEK293.
Sequence of 5-hydroxytryptamine receptor 2A (P28223 whole entry): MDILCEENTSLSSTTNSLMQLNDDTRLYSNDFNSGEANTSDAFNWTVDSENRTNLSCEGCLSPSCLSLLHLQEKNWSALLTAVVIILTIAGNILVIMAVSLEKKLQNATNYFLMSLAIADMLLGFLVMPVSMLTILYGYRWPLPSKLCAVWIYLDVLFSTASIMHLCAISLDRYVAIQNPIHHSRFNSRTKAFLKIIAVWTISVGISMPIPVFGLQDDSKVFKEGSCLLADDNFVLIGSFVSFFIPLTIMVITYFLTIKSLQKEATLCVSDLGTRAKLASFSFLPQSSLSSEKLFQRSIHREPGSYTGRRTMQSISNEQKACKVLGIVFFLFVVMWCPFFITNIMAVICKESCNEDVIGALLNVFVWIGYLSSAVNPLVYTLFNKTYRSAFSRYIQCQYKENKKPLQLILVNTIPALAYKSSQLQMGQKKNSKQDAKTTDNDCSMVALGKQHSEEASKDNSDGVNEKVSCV

Each structure is given as a SMILES string.

Sequence of Histamine H1 receptor (P31389 whole entry): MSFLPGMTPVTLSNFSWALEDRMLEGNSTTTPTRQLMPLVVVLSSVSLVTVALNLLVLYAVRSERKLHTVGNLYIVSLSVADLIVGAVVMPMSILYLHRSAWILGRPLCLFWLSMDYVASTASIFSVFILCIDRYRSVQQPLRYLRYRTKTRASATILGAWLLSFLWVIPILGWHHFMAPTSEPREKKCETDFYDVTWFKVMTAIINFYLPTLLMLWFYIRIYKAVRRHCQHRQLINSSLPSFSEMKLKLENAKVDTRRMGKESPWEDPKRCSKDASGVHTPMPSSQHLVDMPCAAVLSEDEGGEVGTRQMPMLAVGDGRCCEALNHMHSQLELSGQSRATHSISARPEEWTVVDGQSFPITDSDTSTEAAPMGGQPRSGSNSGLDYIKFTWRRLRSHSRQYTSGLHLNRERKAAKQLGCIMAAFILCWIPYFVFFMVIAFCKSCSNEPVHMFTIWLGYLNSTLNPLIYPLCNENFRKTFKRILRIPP
Sequence of 5-hydroxytryptamine receptor 1E (P28566 whole entry): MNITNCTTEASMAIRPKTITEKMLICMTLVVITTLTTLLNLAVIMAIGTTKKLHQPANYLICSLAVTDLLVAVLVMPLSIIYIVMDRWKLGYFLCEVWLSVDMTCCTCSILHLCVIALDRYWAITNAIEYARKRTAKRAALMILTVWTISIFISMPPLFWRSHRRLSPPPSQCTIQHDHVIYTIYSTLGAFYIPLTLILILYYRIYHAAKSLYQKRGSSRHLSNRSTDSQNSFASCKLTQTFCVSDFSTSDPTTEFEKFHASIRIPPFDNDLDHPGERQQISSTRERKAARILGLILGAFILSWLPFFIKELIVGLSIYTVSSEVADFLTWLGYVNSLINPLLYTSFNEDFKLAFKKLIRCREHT

On to `Cc1cc(NC(=O)Nc2ccc3c(ccn3C)c2)on1`, for which the Ki in [1] is 347 nM; in test [2] it was above 6310 nM. Also, the Kb in test [3] is 69.2 nM.
For the compound `Cc1cc(NC(=O)Nc2ccc3c(ccn3C)c2)sn1`, the Ki in test [4] is above 100000 nM; at D(2) dopamine receptor, above 31600 nM; on Histamine H1 receptor, above 10000 nM; at D(1A) dopamine receptor, above 10000 nM. In addition, in test [3], the Kb is 11.2 nM. The Log Ki in [5] is above -5; in test [6], above -5.5.
As to `Cn1ccc2cc(NC(=O)Nc3cccnc3)ccc21`, the Ki in test [1] was 110 nM. Besides, in test [3], the Kb was 38.9 nM.
In the case of `Cc1cc(NC(=O)Nc2ccc3sccc3c2)on1`, the inhibition constant (Ki) was 89.1 nM in test [1] and above 6310 nM in test [2]. Further, the Kb in test [3] was 46.8 nM.
As for `Cc1cc(NC(=O)Nc2ccc3sccc3c2)sn1`, in [3], the Kb was 15.1 nM. The inhibition constant (Ki) in test [7] was 417 nM; in test [9], 6310 nM. Besides, the Selectivity in [8] worked out at 27.
